Data on 15 compounds can be found in ChEMBL document CHEMBL3351342, “Synthesis and biological evaluation of phenoxyacetic acid derivatives as novel free fatty acid receptor 1 agonists” (Bioorg Med Chem, 2015).

The target of series [1] is T1, Free fatty acid receptor 1 (Homo sapiens, UniProt O14842). The series can be described thus: Agonist activity at human FFA1 expressed in CHO cells assessed as ratio of increase in intracellular Ca2+ concentration in compound treated cells at 100 nM to vehicle-treated cells by Fluo-4 AM based fluorescence assay. Type of series: functional, cell-based. Put shortly: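 Same Fluo-4 Ca2+ flux format in CHO cells stably expressing human FFA1. Single screening concentration of 100 nM. Activity expressed as A/B, the Ca2+ increase in compound-treated wells divided by that in vehicle-treated wells. Three independent experiments.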

The target in series [2] is T1, Free fatty acid receptor 1. The series is described as follows: Agonist activity at human FFA1 expressed in CHO cells assessed as increase in intracellular Ca2+ concentration by Fluo-4 AM based fluorescence assay. Format: functional, cell-based. The gist of the method: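 CHO cells stably expressing human FFA1 (NM_005303), 30,000 cells/well, cultured overnight at 37 °C in 5% CO2. Loaded with 2.5 µg/mL Fluo-4 AM and 2.5 mmol/L probenecid in HBSS for 90 min at 37 °C, washed, then held 10 min in HBSS with probenecid. Ca2+ rise after adding compound at various concentrations read by fluorimetry. EC50 from curve fitting, mean of three determinations.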

Series [3] deals with Mus musculus. The series can be described thus: Hypoglycemic effect in ICR mouse assessed as improvement in glucose intolerance at 20 mg/kg, po dosed 30 mins before oral glucose challenge by oral glucose tolerance test. Also noted: dose 20 mg/kg. Type of series: functional, organism-based. Put shortly:
(§1)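 Male ICR mice, 10 weeks old, fasted 12 h and randomized (n = 6). Single oral dose of 20 mg/kg as a suspension in 0.5% methylcellulose (1.0 mL/kg), given 30 min before an oral glucose load of 2 g/kg (20% solution). Blood glucose read by test strip at −30, 0, 15, 30, 60 and 120 min. AUC0–120 min calculated; mean ± SEM.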

Series [4] deals with Mus musculus. The series can be described thus: Hypoglycemic effect in ICR mouse assessed as reduction in glucose AUC (0 to 120 mins) at 20 mg/kg, po dosed 30 mins before oral glucose challenge by oral glucose tolerance test. Format: functional. More on the design: scale not given: the % may be the effect or the level left. Put shortly:
as §1

The test system of series [5] is Mus musculus. The series can be described thus: Antihyperglycemic effect in type 2 diabetic C57BL/6 mouse assessed as reduction in blood glucose level at 60 mg/kg, po administered as single dose. Format: functional, organism-based. More on the design: dose 60 mg/kg. The gist of the method: (§2)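 Type 2 diabetes model: male C57BL/6 mice on high-fat diet (45% fat) for 4 weeks, STZ 80 mg/kg ip, then high-fat diet for another 4 weeks. Fasting glucose ≥11.1 mmol/L counted as diabetic. Mice fasted 12 h and randomized by weight and glucose (n = 6). Single oral dose of 30–100 mg/kg in 0.5% methylcellulose given 30 min before an oral glucose load of 1 g/kg. Glucose read by strip to 120 min; AUC0–120 min; mean ± SD.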

Series [6] deals with Mus musculus. The series is described as follows: Antihyperglycemic effect in type 2 diabetic C57BL/6 mouse assessed as reduction in blood glucose level at 30 to 100 mg/kg, po. Format: functional, organism-based. The gist of the method: as §2
Series [7] is described as follows: Clearance in Sprague-Dawley rat at 1 mg/kg, iv. Type of series: ADME, organism-based. Also noted: dose 1 mg/kg, route intravenous. The settings on record: in vivo. The gist of the method:
(§3)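 Fasted male SD rats (n = 3). Dosed 1 mg/kg iv (0.5 mg/mL, 2 mL/kg) or 1 mg/kg po (1 mg/mL, 1 mL/kg), both in 0.5% methylcellulose. Tail-vein blood in EDTA sampled from 5 min to 36 h. Plasma proteins precipitated with acetonitrile containing internal standard, then analysed by LC-MS/MS. Parameters derived from mean concentrations at each time point.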

Series [8] in a line: Volume of distribution in Sprague-Dawley rat at 1 mg/kg, iv. Type of series: ADME, organism-based. More on the design: dose 1 mg/kg, route intravenous. The settings on record: in vivo. Put shortly: as §3
A short description of series [9]: Half life in Sprague-Dawley rat at 1 mg/kg, iv. The settings on record: in vivo. Type of series: ADME, organism-based. Also noted: dose 1 mg/kg, route intravenous. The gist of the method: as §3
Series [10] in a line: Half life in Sprague-Dawley rat at 1 mg/kg, po. Type of series: ADME, organism-based. More on the design: dose 1 mg/kg, route oral. The settings on record: in vivo. Put shortly: as §3
The nature of series [11]: Cmax in Sprague-Dawley rat at 1 mg/kg, po. Type of series: ADME, organism-based. Also noted: dose 1 mg/kg, route oral. The settings on record: in vivo. The gist of the method: as §3
Series [12] can be described thus: Tmax in Sprague-Dawley rat at 1 mg/kg, po. The settings on record: in vivo. Also noted: dose 1 mg/kg, route oral. Type of series: ADME, organism-based. Put shortly:
as §3

Series [13] is described as follows: AUC (0 to 8 hrs) in Sprague-Dawley rat at 1 mg/kg, po. Format: ADME, organism-based. Also noted: time < 8 hr, dose 1 mg/kg, route oral. The settings on record: plasma. Put shortly: as §3
A short description of series [14]: Oral bioavailability in Sprague-Dawley rat at 1 mg/kg. The settings on record: in vivo. Type of series: ADME, organism-based. Put shortly: as §3

Active and inactive are the calls of the source.

T1 sequence (O14842 whole entry): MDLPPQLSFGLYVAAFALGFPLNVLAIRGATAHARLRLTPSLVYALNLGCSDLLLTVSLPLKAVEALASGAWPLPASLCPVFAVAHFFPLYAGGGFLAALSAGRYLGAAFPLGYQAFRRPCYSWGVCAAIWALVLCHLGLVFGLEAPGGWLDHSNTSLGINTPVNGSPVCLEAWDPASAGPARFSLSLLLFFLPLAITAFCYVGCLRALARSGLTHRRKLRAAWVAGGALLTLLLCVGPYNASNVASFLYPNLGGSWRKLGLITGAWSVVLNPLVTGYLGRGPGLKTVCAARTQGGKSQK

What is called EC50 is the concentration that produces a half-maximal response. As for `Cc1cc(OCCCS(C)(=O)=O)cc(C)c1-c1cccc(COc2ccc(OC(C)C(=O)O)cc2)c1` (configuration not stated), the Ratio in series [1] amounted to 4.04. Besides, the concentration for a half-maximal effect (EC50) in series [2] was found to be 389 nM. In addition, the result with Mus musculus [3] was Active.

Turning to `Cc1cc(OCCCS(C)(=O)=O)cc(C)c1-c1cccc(COc2ccc(OCC(=O)O)cc2)c1`, in series [1], the Ratio stood at 6.04. Besides, the concentration for a half-maximal effect (EC50) in series [2] came to 121 nM. In addition, the outcome with Mus musculus [3] was Active.

On to `Cc1cc(OCc2cccc(-c3c(C)cc(OCCCS(C)(=O)=O)cc3C)c2)ccc1OCC(=O)O`, for which the Ratio in series [1] worked out at 5.64. The EC50 in series [2] came out at 153 nM. In addition, in the series on Mus musculus [3], the result was Active.

On to `Cc1cc(OCCCS(C)(=O)=O)cc(C)c1-c1cccc(COc2ccc(OC(C)(C)C(=O)O)cc2)c1`, for which the Ratio in [1] turned out to be 2.45.

As a reminder, the clearance is the volume of plasma or blood freed of the substance per unit of time. For orientation: Vd means the apparent volume that relates the amount in the body to the concentration in plasma or blood. One may read the half-life as the time needed for the level to fall by half in the phase considered. A word on the Cmax: it is the highest concentration seen after dosing. Usually Tmax stands for the time from dosing to the highest level. By AUC(0-t) is commonly meant the area under the concentration-time curve up to a stated or last time point. As usually defined, the bioavailability is the share of a dose that reaches the circulation, judged against a reference dose that is usually intravenous. In the case of `Cc1cc(OCCCS(C)(=O)=O)cc(C)c1-c1cccc(COc2ccc(OCC(=O)O)c(F)c2)c1`, in [1], the Ratio came out at 6.42. For the same compound, in series [2], the EC50 stood at 62.3 nM. The result in the series with Mus musculus [3] and in the series with Mus musculus [5] was Active. For the same compound, the Activity is 31% in the series with Mus musculus [4] and “Dose-dependent effect” with Mus musculus [6]. The compound also gave a clearance in series [7] of 1.83 mL/min/kg. The same compound yielded a distribution volume (Vd) in [8] of 0.26 L/kg. The half-life is 4.15 h in [9] and 3.27 h in series [10]. In [11], this compound yielded a Cmax of 1170 ng/mL. In addition, the time to peak (Tmax) in series [12] amounted to 1 h. In series [13], this compound yielded an area under the curve AUC(0-t) at 8 h of 5340 ng·h/mL. In series [14], this compound came in with a bioavailability of 63%.

In the case of `COc1cc(OCc2cccc(-c3c(C)cc(OCCCS(C)(=O)=O)cc3C)c2)ccc1OCC(=O)O`, in series [1], the Ratio was 2.02.

Take `CCc1cc(OCc2cccc(-c3c(C)cc(OCCCS(C)(=O)=O)cc3C)c2)ccc1OC(C)(C)C(=O)O`: the Ratio in series [1] was 1.48.

With `Cc1cc(OCCCS(C)(=O)=O)cc(C)c1-c1cccc(COc2ccc(OC(C)(C)C(=O)O)c(F)c2)c1`, in series [1], the Ratio is 3.06.

Turning to `Cc1cc(OCc2cccc(-c3c(C)cc(OCCCS(C)(=O)=O)cc3C)c2)cc(C)c1OC(C)(C)C(=O)O`, the Ratio in series [1] was found to be 1.6.

With `Cc1cc(OCCCS(C)(=O)=O)cc(C)c1-c1cccc(COc2ccc(OCC(=O)O)c(Cl)c2)c1`, the Ratio in series [1] was found to be 6.18. In series [2], the EC50 amounted to 92.6 nM. In addition, the result in the series on Mus musculus [3] was Active.

Regarding `COc1cc(OCc2cccc(-c3c(C)cc(OCCCS(C)(=O)=O)cc3C)c2)ccc1OC(C)(C)C(=O)O`, the Ratio in series [1] is 1.81.

`CCC(Oc1ccc(OCc2cccc(-c3c(C)cc(OCCCS(C)(=O)=O)cc3C)c2)cc1)C(=O)O` (configuration not stated): the Ratio in series [1] turned out to be 3.04.

In the case of `CCc1cc(OCc2cccc(-c3c(C)cc(OCCCS(C)(=O)=O)cc3C)c2)ccc1OCC(=O)O`, the Ratio in series [1] was found to be 3.19.

`Cc1cc(OCCCS(C)(=O)=O)cc(C)c1-c1cccc(COc2ccc(OC(C)(C)C(=O)O)c(Cl)c2)c1`: the Ratio in series [1] stood at 3.04.

Regarding `Cc1cc(OCCCS(C)(=O)=O)cc(C)c1-c1cccc(COc2ccc3c(c2)OC[C@H]3CC(=O)O)c1`, in the series with Mus musculus [3], the result was Active. Further, the Activity with Mus musculus [4] is given as 29.3%.
